In ChEMBL document CHEMBL1149455, “Structure-activity relationship study of 1,4-dihydropyridine derivatives blocking N-type calcium channels” (Bioorg Med Chem Lett, 2006) one finds IC50 and inhibition in vivo data, which are given here for 27 molecules.

In test [1] the target is Voltage-gated L-type calcium channel (Rattus norvegicus, UniProt P22002+Q02485+P27732). The experiment in a line: Inhibitory activity against L-type calcium channel in SD rat thoracic aorta by Magnus method. The test is classed as functional, tissue-based. The method in brief:
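Aortic ring held at 2 g resting tension and equilibrated 1 h. It was then exposed to high-K⁺ solution and then Tyrode's solution, 45 min each, and returned to high-K⁺. After maximal contraction, compound was added cumulatively at 90-min intervals to 10⁻⁹, 10⁻⁸, 10⁻⁷ and 10⁻⁶ M. IC50 was derived from inhibition of the K⁺-induced contraction.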

In test [2] the target is Voltage-dependent N-type calcium channel subunit alpha-1B (Homo sapiens, UniProt Q00975). The experiment in a line: Inhibitory activity against N-type calcium channel by calcium influx into IMR32 cells. Type of test: functional, cell-based, IMR-32.
Chain of Voltage-dependent N-type calcium channel subunit alpha-1B (Q00975 whole entry): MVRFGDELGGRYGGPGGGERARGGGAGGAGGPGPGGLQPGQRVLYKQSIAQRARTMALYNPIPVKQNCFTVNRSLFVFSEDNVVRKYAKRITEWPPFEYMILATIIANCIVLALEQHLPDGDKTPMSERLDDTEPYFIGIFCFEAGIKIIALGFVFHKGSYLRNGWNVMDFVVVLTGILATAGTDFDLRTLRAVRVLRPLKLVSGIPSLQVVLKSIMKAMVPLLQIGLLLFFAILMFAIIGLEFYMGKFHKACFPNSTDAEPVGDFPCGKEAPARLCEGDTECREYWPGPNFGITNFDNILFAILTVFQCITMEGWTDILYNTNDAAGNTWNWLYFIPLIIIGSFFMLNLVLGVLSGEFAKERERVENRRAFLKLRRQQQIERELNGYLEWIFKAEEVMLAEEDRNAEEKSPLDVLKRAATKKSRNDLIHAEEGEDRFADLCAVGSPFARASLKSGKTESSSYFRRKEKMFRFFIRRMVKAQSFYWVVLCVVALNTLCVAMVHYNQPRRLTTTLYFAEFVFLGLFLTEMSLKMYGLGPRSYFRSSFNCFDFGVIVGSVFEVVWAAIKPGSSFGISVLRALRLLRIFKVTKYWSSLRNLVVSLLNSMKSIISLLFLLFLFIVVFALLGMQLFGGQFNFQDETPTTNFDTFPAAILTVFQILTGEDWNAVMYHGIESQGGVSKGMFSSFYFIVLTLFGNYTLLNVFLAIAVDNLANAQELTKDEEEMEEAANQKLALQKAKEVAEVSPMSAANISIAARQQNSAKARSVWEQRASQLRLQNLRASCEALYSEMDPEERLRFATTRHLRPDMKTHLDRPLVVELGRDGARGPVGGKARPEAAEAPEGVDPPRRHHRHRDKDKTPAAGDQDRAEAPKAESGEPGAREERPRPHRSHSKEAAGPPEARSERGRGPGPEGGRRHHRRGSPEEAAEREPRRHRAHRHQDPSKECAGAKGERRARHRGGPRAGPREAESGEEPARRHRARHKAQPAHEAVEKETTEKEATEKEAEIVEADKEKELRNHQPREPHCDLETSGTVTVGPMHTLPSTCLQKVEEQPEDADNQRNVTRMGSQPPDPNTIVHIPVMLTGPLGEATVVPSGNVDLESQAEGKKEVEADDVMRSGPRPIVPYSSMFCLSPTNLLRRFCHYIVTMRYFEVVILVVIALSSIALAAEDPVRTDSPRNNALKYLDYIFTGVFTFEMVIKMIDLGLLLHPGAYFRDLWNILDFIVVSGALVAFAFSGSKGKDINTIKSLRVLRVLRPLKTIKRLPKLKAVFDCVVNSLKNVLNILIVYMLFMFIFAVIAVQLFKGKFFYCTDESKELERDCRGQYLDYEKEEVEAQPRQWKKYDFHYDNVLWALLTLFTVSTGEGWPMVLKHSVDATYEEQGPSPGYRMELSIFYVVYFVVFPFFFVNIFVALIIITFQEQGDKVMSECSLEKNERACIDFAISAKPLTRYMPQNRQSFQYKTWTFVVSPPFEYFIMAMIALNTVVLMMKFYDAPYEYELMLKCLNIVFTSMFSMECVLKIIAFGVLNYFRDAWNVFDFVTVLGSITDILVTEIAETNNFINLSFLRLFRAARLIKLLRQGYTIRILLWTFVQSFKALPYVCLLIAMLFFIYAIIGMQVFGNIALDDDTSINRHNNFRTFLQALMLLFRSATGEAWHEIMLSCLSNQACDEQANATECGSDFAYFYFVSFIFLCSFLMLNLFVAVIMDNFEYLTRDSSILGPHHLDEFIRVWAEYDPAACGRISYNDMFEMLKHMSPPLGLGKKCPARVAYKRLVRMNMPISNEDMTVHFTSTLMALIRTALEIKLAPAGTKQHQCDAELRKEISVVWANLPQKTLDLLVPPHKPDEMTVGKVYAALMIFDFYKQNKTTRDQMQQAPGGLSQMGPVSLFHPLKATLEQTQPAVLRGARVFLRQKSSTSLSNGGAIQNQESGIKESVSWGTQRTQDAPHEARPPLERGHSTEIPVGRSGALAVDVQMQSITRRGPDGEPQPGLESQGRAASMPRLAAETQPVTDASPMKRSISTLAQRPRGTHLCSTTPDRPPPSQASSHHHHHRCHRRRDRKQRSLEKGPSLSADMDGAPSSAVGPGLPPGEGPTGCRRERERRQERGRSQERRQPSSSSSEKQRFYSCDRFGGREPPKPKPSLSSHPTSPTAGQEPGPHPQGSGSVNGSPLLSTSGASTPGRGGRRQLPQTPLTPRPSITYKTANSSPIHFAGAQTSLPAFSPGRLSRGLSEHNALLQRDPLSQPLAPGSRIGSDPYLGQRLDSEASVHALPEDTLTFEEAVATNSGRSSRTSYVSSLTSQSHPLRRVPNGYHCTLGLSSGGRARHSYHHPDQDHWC
A further test concerns Rattus norvegicus. The experiment in a line: Analgesic effect in rat following foot-pad injection of formalin at 30 mg/kg, po. Type of test: functional.

A word on the IC50: it is the concentration that inhibits the measured activity by half. One may read the inhibition in vivo as the relative decrease from the control value, in per cent. Read a low inhibition in vivo as little suppression.

A value given as a limit tells only on which side of the number the result lay.

Regarding `CC1=NC(C)=C(C(=O)O)C(c2ccccc2[N+](=O)[O-])/C1=C(\O)OC/C=C/c1ccccc1` (stereo unspecified), the 50% inhibitory concentration (IC50) turned out to be 31 nM in test [1] and 37000 nM in test [2].
Consider `CC1=NC(C)=C(C(=O)O)C(c2cccc(Cl)c2)/C1=C(\O)OC/C=C/c1ccc(Cl)cc1` (stereo unspecified), for which the IC50 in test [1] was 5.8 nM; in test [2], 1500 nM.
`CC1=C(C(=O)O)C(c2cccc(Cl)c2)C(C(=O)OCCC(c2ccccc2)c2ccccc2)=C(C(F)(F)F)N1` (stereo unspecified): the figures for the IC50 in test [1] and in test [2] were 1800 nM and 1700 nM, respectively. Besides, in the test with Rattus norvegicus, at 30 mg/kg the inhibition in vivo was 46%.
With `CC1=NC(C)=C(C(=O)O)C(c2cccc(Cl)c2)/C1=C(\O)OCC(=O)Nc1ccccc1` (stereo unspecified), the half-inhibitory concentration (IC50) in test [1] came to 50 nM; in test [2], 28000 nM.
Take `CC1=NC(C)=C(C(=O)O)C(c2ccoc2)/C1=C(\O)OC/C=C/c1ccccc1` (stereo unspecified): the IC50 is 130 nM in test [1] and 11000 nM in test [2].
As for `CC1=NC(C)=C(C(=O)O)C(c2cccc(Cl)c2)/C1=C(\O)OCCC(c1ccccn1)c1ccccn1` (stereo unspecified), the IC50 came to 1600 nM in test [1] and 10000 nM in test [2].
The matching figures for `COC(=O)c1cccc(C2C(C(=O)O)=C(C)N=C(C)/C2=C(/O)OC/C=C/c2ccccc2)c1` (stereo unspecified): 4400 nM and 4600 nM.
The matching figures for `CC1=NC(C)=C(C(=O)O)C(c2ccccc2)/C1=C(\O)OC/C=C/c1ccccc1` (stereo unspecified): 9 nM and 2000 nM.
As to `CC1=NC(C)=C(C(=O)O)C(c2cccc(Cl)c2)/C1=C(\O)OCC=C(c1ccccc1)c1ccccc1` (stereo unspecified), the concentration for half-maximal inhibition (IC50) in test [1] turned out to be 200 nM; in test [2] it was 3900 nM.
The matching figures for `CC1=NC(C)=C(C(=O)O)C(c2ccc([N+](=O)[O-])cc2)/C1=C(\O)OC/C=C/c1ccccc1` (stereo unspecified): 1600 nM and 21000 nM.
Consider `CC1=C(C(=O)O)C(c2cccc(Cl)c2)C(C(=O)NC/C=C/c2ccccc2)=C(C)N1` (stereo unspecified), for which the IC50 in test [1] came out at 850 nM; in test [2] it was 4500 nM.
The like results for `CC1=NC(C)=C(C(=O)O)C(c2cccc(I)c2)/C1=C(\O)OC/C=C/c1ccccc1` (stereo unspecified) were, in that order, 13 nM and 1700 nM.
Turning to `CC1=NC(C)=C(C(=O)O)C(c2cccc(Cl)c2)/C1=C(\O)OC/C=C/c1ccccc1` (stereo unspecified), the IC50 worked out at 20 nM in test [1] and 1000 nM in test [2].
`CC1=NC(C)=C(C(=O)O)C(c2cccc(Cl)c2)/C1=C(\O)OCCC(c1ccccc1)c1ccccc1` (stereo unspecified): the IC50 was 360 nM in test [1] and 1100 nM in test [2].
With `CC1=NC(C)=C(C(=O)O)C(c2cccc(Cl)c2)/C1=C(\O)OC/C=C/C1CCCCC1` (stereo unspecified), the IC50 was determined as 3.7 nM in test [1] and 830 nM in test [2].
For the molecule `CC1=NC(C)=C(C(=O)O)C(c2cccnc2)/C1=C(\O)OC/C=C/c1ccccc1` (stereo unspecified), the IC50 was determined as 190 nM in test [1] and 24000 nM in test [2].
The matching figures for `CC1=NC(C)=C(C(=O)O)C(c2cccc(C)c2)/C1=C(\O)OC/C=C/c1ccccc1` (stereo unspecified): 76 nM and 1800 nM.
Consider `CC1=NC(C)=C(C(=O)O)C(c2cccc(Cl)c2)/C1=C(\O)OC/C=C/c1ccc(C)cc1` (stereo unspecified), for which the values for the concentration for half-maximal inhibition (IC50) in test [1] and in test [2] were 6.8 nM and 890 nM, respectively.
The like results for `CC1=C(C(=O)O)C(c2cccc([N+](=O)[O-])c2)C(C(=O)OC/C=C/c2ccccc2)=C(C)N1` (stereo unspecified) were, in that order, 46 nM and 3500 nM.
In the case of `CC1=NC(C)=C(C(=O)O)C(c2ccsc2)/C1=C(\O)OC/C=C/c1ccccc1` (stereo unspecified), the IC50 is 44 nM in test [1] and 2900 nM in test [2].
On to `CC1=NC(C)=C(C(=O)O)C(c2cccc(Cl)c2)/C1=C(\O)OC/C=C/c1ccncc1` (stereo unspecified), for which the IC50 in test [1] worked out at 320 nM; in test [2], 6200 nM.
Turning to `CC1=NC(C)=C(C(=O)O)C(c2cccc(F)c2)/C1=C(\O)OC/C=C/c1ccccc1` (stereo unspecified), the IC50 was found to be 20 nM in test [1] and 1300 nM in test [2].
The like results for `CC1=NC(C)=C(C(=O)O)C(c2cccc(C(=O)O)c2)/C1=C(\O)OC/C=C/c1ccccc1` (stereo unspecified) were, in that order, greater than 10000 nM and 37000 nM.
For the molecule `CC1=NC(C)=C(C(=O)O)C(c2cccc(Cl)c2)/C1=C(\O)OCc1ccc2ccccc2c1` (stereo unspecified), the IC50 amounted to 14 nM in test [1] and 3900 nM in test [2].
The like results for `CC1=NC(C)=C(C(=O)O)C(c2cccc(Br)c2)/C1=C(\O)OC/C=C/c1ccccc1` (stereo unspecified) were, in that order, 10 nM and 790 nM.
On to `COCCOC(=O)C1=C(C)NC(C)=C(C(=O)OC/C=C/c2ccccc2)C1c1cccc([N+](=O)[O-])c1` (stereo unspecified) [CILNIDIPINE], for which the half-inhibitory concentration (IC50) in test [1] was 1.1 nM; in test [2], 1600 nM. Further, in the test on Rattus norvegicus, at 30 mg/kg the inhibition in vivo was 46%.
`CC1=NC(C)=C(C(=O)O)C(c2cccc(Cl)c2)/C1=C(\O)OC/C(C)=C/c1ccccc1` (stereo unspecified): the values for the 50% inhibitory concentration (IC50) in test [1] and in test [2] were 2.8 nM and 680 nM, respectively.
